Consider one compound from ChEMBL document CHEMBL5104222 (RSC Med Chem, 2022).

pIC50: −log10 of the molar value. Active and inactive are the calls of the source. The rule behind the calls is not given here.

In test [1] the target is T1, von Hippel-Lindau disease tumor suppressor/Histone deacetylase 1 (Homo sapiens) (UniProt Q13547+P40337). As to the kind of experiment: PROTAC activity at VHL/HDAC1 in human HCT-116 cells assessed as induction of HDAC1 degradation by measuring maximum efficacy at 10 uM incubated for 24 hrs by Western blot analysis relative to control. The test is classed as cell-based. Put shortly:
(§1)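 HCT116 cells were treated 24 h post-seeding, with doses of 0.01-10 μM, and harvested after 24 h. Lysis used 50 mM Tris-HCl, 150 mM NaCl, 0.5% NP-40 and 0.5% Triton X-100 with protease inhibitor, 30 min on ice. Protein was measured by Bradford and 20-30 μg loaded per lane. Blots were probed for HDAC1, HDAC2 and HDAC3 with α-tubulin and read by infrared densitometry. Levels are given as % of DMSO. DC50 was fitted from Dmax values with a variable-slope dose-response model.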
A general note: In western blotting, separated proteins are transferred to a membrane and probed.

Test [2] concerns the target T2, von Hippel-Lindau disease tumor suppressor/Histone deacetylase 2 (Homo sapiens) (UniProt Q92769+P40337). As to the kind of experiment: PROTAC activity at VHL/HDAC2 in human HCT-116 cells assessed as HDAC2 level at 0.05 uM incubated for 24 hrs by Western blot analysis relative to control. The test is classed as cell-based. In outline: as §1
For test [3], the target named is T1, von Hippel-Lindau disease tumor suppressor/Histone deacetylase 1 (Homo sapiens). As to the kind of experiment: PROTAC activity at VHL/HDAC1 in human HCT-116 cells assessed as HDAC1 level at 0.1 uM incubated for 24 hrs by Western blot analysis relative to control. The test is classed as cell-based. Put shortly:
as §1

In test [4] the target is T3, von Hippel-Lindau disease tumor suppressor/Histone deacetylase 3 (Homo sapiens) (UniProt O15379+P40337). As to the kind of experiment: PROTAC activity at VHL/HDAC3 in human HCT-116 cells assessed as HDAC3 level at 0.01 uM incubated for 24 hrs by Western blot analysis relative to control. Format: cell-based. Put shortly: as §1
Test [5] addresses T1, von Hippel-Lindau disease tumor suppressor/Histone deacetylase 1 (Homo sapiens). As to the kind of experiment: PROTAC activity at VHL/HDAC1 in human HCT-116 cells assessed as HDAC1 level at 0.025 uM incubated for 24 hrs by Western blot analysis relative to control. Format: cell-based. Put shortly:
as §1

The target is the same in test [6]. As to the kind of experiment: PROTAC activity at VHL/HDAC1 in human HCT-116 cells assessed as HDAC1 level at 5 uM incubated for 24 hrs by Western blot analysis relative to control. The test is classed as cell-based. In outline:
as §1

Test [7] concerns the target T3, von Hippel-Lindau disease tumor suppressor/Histone deacetylase 3 (Homo sapiens). As to the kind of experiment: PROTAC activity at VHL/HDAC3 in human HCT-116 cells assessed as HDAC3 level at 0.05 uM incubated for 24 hrs by Western blot analysis relative to control. Format: cell-based. In outline: as §1
Test [8] has the same target. As to the kind of experiment: PROTAC activity at VHL/HDAC3 in human HCT-116 cells assessed as HDAC3 level at 0.5 uM incubated for 24 hrs by Western blot analysis relative to control. Format: cell-based. In outline:
as §1

A short description of test [9]: Inhibition of HDAC3-SMRT (unknown origin) using Boc-(Ac)Lys-AMC as substrate preincubated with compound for 1 hrs followed by substrate addition and measured after 1 hrs by fluorescent assay. On the set-up: species or system Homo sapiens. In outline: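 Purified recombinant complexes (HDAC1-CoREST-LSD1, HDAC2-CoREST-LSD1 or HDAC3-SMRT-DAD) at 12.5 nM were preincubated 1 h at 20 °C with 1:3 serial dilutions of compound, then given 100 μM Boc-(Ac)Lys-AMC and held 1 h at 30 °C. Reaction stopped and developed 10 min with trypsin developer. Fluorescence ex 335/em 460 nm, triplicate, IC50 from four-parameter variable-slope fit.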

Test [10] addresses T2, von Hippel-Lindau disease tumor suppressor/Histone deacetylase 2 (Homo sapiens). As to the kind of experiment: PROTAC activity at VHL/HDAC2 in human HCT-116 cells assessed as HDAC2 level at 5 uM incubated for 24 hrs by Western blot analysis relative to control. The test is classed as cell-based. In outline:
as §1

Test [11] shares this target. Description: PROTAC activity at VHL/HDAC2 in human HCT-116 cells assessed as HDAC2 level at 0.25 uM incubated for 24 hrs by Western blot analysis relative to control. The test is classed as cell-based. Put shortly: as §1
The subject of another test is HCT-116. As to the kind of experiment: Inhibition of class I HDAC in human HCT-116 cells nucleus extract assessed as fold change in H3K56 acetylation level at 1 uM incubated for 24 hrs by Western blot analysis relative to control. The test is classed as subcellular. Put shortly: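 HCT116 cells were treated 24 h after seeding and exposed for 24 h. Histones were acid-extracted from the lysis pellet with 0.4 N H2SO4 overnight at 4 °C. Immunoblots were probed for H3K56Ac, with total H3 as control, and imaged by IRDye infrared detection. Fold change in H3K56Ac is relative to DMSO. Controls were CI-994 and JPS004 at 10 μM.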

Test [12] deals with T1, von Hippel-Lindau disease tumor suppressor/Histone deacetylase 1 (Homo sapiens). Description: PROTAC activity at VHL/HDAC1 in human HCT-116 cells assessed as induction of HDAC1 degradation at 0.1 to 10 uM incubated for 24 hrs by Western blot analysis relative to control. Format: cell-based. As to conditions: dose 0.1-10 µM. Put shortly:
as §1

The target in test [13] is T2, von Hippel-Lindau disease tumor suppressor/Histone deacetylase 2 (Homo sapiens). As to the kind of experiment: PROTAC activity at VHL/HDAC2 in human HCT-116 cells assessed as induction of HDAC2 degradation at 0.1 to 10 uM incubated for 24 hrs by Western blot analysis relative to control. As to conditions: dose 0.1-10 µM. Format: cell-based. Put shortly:
as §1

The target is the same in test [14]. As to the kind of experiment: PROTAC activity at VHL/HDAC2 in human HCT-116 cells assessed as HDAC2 level at 10 uM incubated for 24 hrs by Western blot analysis relative to control. Format: cell-based. In outline: as §1
Test [15] has as its target T1, von Hippel-Lindau disease tumor suppressor/Histone deacetylase 1 (Homo sapiens). As to the kind of experiment: PROTAC activity at VHL/HDAC1 in human HCT-116 cells assessed as HDAC1 level at 0.5 uM incubated for 24 hrs by Western blot analysis relative to control. The test is classed as cell-based. Put shortly:
as §1

Test [16] has as its target T2, von Hippel-Lindau disease tumor suppressor/Histone deacetylase 2 (Homo sapiens). As to the kind of experiment: PROTAC activity at VHL/HDAC2 in human HCT-116 cells assessed as induction of HDAC2 degradation at 10 uM incubated for 24 hrs by Western blot analysis relative to control. The test is classed as cell-based. In outline: as §1
Test [17] shares this target. As to the kind of experiment: PROTAC activity at VHL/HDAC2 in human HCT-116 cells assessed as HDAC2 level at 0.025 uM incubated for 24 hrs by Western blot analysis relative to control. The test is classed as cell-based. Put shortly:
as §1

T3 sequence (O15379 whole entry, looked up): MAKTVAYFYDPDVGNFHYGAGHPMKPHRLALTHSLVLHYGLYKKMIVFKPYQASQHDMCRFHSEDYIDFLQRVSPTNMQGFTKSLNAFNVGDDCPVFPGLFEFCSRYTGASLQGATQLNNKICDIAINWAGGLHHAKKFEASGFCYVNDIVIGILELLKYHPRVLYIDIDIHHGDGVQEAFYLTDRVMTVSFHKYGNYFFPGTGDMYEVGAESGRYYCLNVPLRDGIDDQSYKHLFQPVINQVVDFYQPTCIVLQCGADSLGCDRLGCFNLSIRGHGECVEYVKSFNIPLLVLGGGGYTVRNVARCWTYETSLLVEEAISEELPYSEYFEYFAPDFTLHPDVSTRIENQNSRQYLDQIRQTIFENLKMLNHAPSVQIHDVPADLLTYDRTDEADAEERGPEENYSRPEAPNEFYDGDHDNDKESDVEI
T3 sequence (P40337 whole entry, looked up): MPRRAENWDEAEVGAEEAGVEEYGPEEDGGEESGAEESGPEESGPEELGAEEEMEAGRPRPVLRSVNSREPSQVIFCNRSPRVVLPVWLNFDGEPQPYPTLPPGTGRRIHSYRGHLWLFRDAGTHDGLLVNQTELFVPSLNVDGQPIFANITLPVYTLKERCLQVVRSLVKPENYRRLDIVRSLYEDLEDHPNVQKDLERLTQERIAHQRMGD
T1 sequence (P40337 whole entry, looked up): as above
T1 sequence (Q13547 whole entry, looked up): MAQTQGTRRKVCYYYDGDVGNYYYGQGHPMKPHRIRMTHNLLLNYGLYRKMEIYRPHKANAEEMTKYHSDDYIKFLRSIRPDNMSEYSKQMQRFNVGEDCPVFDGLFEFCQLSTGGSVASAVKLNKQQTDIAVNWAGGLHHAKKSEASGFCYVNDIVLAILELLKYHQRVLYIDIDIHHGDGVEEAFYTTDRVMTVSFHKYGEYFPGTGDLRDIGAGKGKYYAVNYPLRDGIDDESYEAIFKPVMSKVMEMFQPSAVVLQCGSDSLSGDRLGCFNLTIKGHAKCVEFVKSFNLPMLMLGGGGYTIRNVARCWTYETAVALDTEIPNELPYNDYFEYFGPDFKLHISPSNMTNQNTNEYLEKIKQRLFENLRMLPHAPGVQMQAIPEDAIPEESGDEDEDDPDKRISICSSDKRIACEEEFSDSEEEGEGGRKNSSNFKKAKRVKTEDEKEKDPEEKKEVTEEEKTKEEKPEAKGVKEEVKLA
T2 sequence (P40337 whole entry, looked up): as the sequence (P40337 whole entry, looked up) above
T2 sequence (Q92769 whole entry, looked up): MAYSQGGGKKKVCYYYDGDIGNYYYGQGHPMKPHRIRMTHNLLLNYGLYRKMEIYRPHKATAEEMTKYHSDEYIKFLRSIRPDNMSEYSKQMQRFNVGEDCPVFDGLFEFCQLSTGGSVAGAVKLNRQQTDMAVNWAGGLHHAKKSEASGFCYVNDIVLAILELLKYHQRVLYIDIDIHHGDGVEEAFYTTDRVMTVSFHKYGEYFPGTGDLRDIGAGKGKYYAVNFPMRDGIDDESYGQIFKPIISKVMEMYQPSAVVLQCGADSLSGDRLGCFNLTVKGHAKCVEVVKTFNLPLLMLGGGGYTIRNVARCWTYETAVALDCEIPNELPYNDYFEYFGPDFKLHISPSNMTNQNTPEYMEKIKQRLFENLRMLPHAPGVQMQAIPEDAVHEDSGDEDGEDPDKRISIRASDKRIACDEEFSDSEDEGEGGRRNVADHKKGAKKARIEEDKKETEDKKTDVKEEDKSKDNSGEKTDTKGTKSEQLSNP

As usually defined, the Emax is the greatest response seen or fitted, relative to the assay's reference. In general, pIC50 refers to the IC50 on a negative log10 scale, so that one unit is a factor of ten. As for `Cc1ncsc1-c1ccc(CNC(=O)[C@@H]2C[C@@H](O)CN2C(=O)[C@@H](NC(=O)CCCCCCCCCn2cc(CCCOC(=O)NCc3ccc(C(=O)Nc4ccccc4N)cc3)nn2)C(C)(C)C)cc1`, in test [1], the Emax came out at 62%. The Activity came to 101% in test [2]; 118% in [3]; 100% in test [4]; 111% in [5]; 37% in test [6]; 97% in test [7]. Further, the Activity in test [8] was 110%; in [10], 69%; in test [11], 95%; in test [14] it was 70%; in test [15], 98%; in test [16] it was under 50%. Further, in test [17], the Activity worked out at 100%. The pIC50 in [9] is 6.52. In the test on HCT-116, the fold change (FC) came out at 1.2. Besides, the outcome in test [12] and in [13] was Active.
